Assay outcomes from PubChem BioAssay.
The full list was thinned out, with hits kept by preference.
HCT116 bCat-KO – primary screen for growth suppressors in beta-catenin knockout HCT116 cells (colon tumor, human); HCT116 beta-catenin knockout viability, CellTiter-Glo, 60 h; active compounds read low; AID 818, 2007; viability, % at 10 µM; 140,000 tested, 1.5% active;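 active = viability at or under a set limit, the compound median less 4 SD, cut at about 6% in these data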;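 also: 0% = Hyamine 1622 control at 20 µM and 100% = untreated cell control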
H69AR growth 86K – proliferation blockers of H69AR lung cancer cells, primary screen, cell-based, human, 86K library. AID 598, 2007. 85,000 tested, 6% active. viability, % at 10 µM. H69AR lung tumor viability, ATP luminescence, 72 h; active compounds read low;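 active = viability at or below 40%; inactive = viability above 40%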;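 also: multidrug resistant small cell line overexpressing MRP-1 efflux transporter; 100% = mean luminescence of untreated control wells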
HUVEC prolif 384 – inhibitors of HUVEC proliferation, primary screen, cell-based, 384-well; CellTiter-Glo luminescence, 72 h; active compounds read low; viability, % at 10 µM (by protocol); 86,000 tested, 1.1% active;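 active = viability at or below 30%; inactive = viability above 30%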;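 also: 100% = median luminescence of DMSO-only cell control wells on each plate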
PTEN del growth – growth suppression of PTEN-null HCT116, primary screen, cell-based, CellTiter-Glo; HCT116 PTEN-null viability, 60 h; active compounds read low; viability, % at 10 µM; 140,000 tested, 1.2% active; AID 827, 2007;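 active = viability at or below a set limit, 4 SD under the median of all tested compounds, cut at about 3.7% in these data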;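 also: PTEN knockout HCT116 line with beta catenin targeted HCT116 as companion control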
Lung fibro prol – antiproliferative effect on LL 47 fibroblasts – human, LL 47 cells, CellTiter-Glo luminescence, primary screen | LL 47 human lung fibroblast viability, ATP luminescence; active compounds read low | viability, % at 10 µM | 85,000 tested, 1.1% active | AID 719, 2007;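 active = viability at or below 50% in the single dose screen; inactive = viability above 50%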;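 also: compound exposure lasted 72 h before the ATP readout; 100% = median luminescence of untreated cell-only wells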
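test system = LL 47 human lung fibroblasts | amount = 1,150 fibroblasts seeded per well | medium = 15% FBS in IMEM | times = overnight cell rest, 72 h compound treatment at 37 °C | measured by = CellTiter-Glo luminescence measuring cellular ATP | read-out = viability percentage against median untreated-cell control | benchmarks = cell-only wells, no compound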
Numbers without * were called inactive; nt = not tested or not shown.

SMILES	HCT116 bCat-KO	H69AR growth 86K	HUVEC prolif 384	PTEN del growth	Lung fibro prol
Cc1ccc(C)c(NC(=O)CSc2ccc(-c3ccco3)nn2)c1	93.5	nt	nt	96.2	nt
Cc1ccc(N(C(=O)Cn2nnc(-c3ccc(C)o3)n2)C(C(=O)NC2CCCC2)c2ccco2)cc1 (stereo not drawn)	84.8	nt	47.7	92.8	60.7
CCCc1ccc(-c2cc(NC(=O)CSc3n[nH]c(N)n3)n(-c3ccccc3)n2)cc1	59.6	16.9*	16.6*	45.9	94.1
CCN1CCc2c(sc(NC(=O)Nc3ccc(Cl)c(Cl)c3)c2C(N)=O)C1	14.2	nt	nt	3.8*	nt
CCOC(=O)C1=c2/c(=C/c3ccccc3OC)c(N)c(C#N)n2C(=O)C(c2ccccc2OC)S1 (stereo not drawn)	19.7	3.4*	27.3*	nt	54.9
Cc1ccc(C(=O)O/N=C(\N)c2ccc(Br)cc2)cc1C	88.9	28.4*	85.0	90.8	101.4
COc1ccc(-c2nc(N3CCOCC3)nc3nn4c(C)c(CCC(=O)O)c(C)nc4c23)cc1	nt	96.6	91.5	nt	112.2
Cc1ccc(-c2cc(C(F)F)n3ncc(C(=O)Nc4c(C)nn(Cc5ccccc5Cl)c4C)c3n2)cc1	2.4*	nt	nt	1.4*	nt
CC(C)(C)NC(=O)CSc1ncnc2c1nnn2Cc1ccccc1Cl	4.1*	3.0*	88.8	3.2*	59.5
COc1ccc2[nH]c(=O)c(CN(Cc3ccccc3OC)Cc3nnnn3CC3CCCO3)cc2c1 (stereo not drawn)	78.1	60.6	93.5	62.7	90.7
COc1ccc(C(=O)c2c(C(F)(F)F)oc3c2C(=O)c2ccccc2C3=O)cc1OC	1.3*	1.6*	4.7*	1.9*	2.4*
O=S(=O)(NCc1ccccc1)c1ccc(S(=O)(=O)N2CCCCC2)cc1	72.1	82.0	90.6	80.4	97.9
CC1CC=C2C(C#N)=C(N)C(C#N)(C#N)C(c3cccs3)C2C1 (stereo not drawn)	77.5	31.6*	81.8	76.9	89.6
COc1cccc(OC)c1C(=O)NC(=S)Nc1cc(-c2nc3ccccc3[nH]2)ccc1Cl	77.0	nt	nt	64.9	nt
COc1cc(SC#N)ccc1N=Cc1c(C)[nH]n(-c2ccc(Cl)cc2)c1=O	94.1	nt	nt	93.4	nt
N/C(Cc1ccc([N+](=O)[O-])cc1)=N\OC(=O)c1ccc2ccccc2c1	76.4	65.8	23.5*	78.0	74.1
CCN(C(=O)CN1CCN(S(=O)(=O)c2cc(Cl)ccc2Cl)CC1)c1c(N)n(Cc2ccccc2)c(=O)[nH]c1=O	90.0	nt	nt	98.0	nt
COc1cccc(N(CC(=O)N/N=C(\C)c2cccs2)S(C)(=O)=O)c1	96.3	nt	nt	98.5	nt
CCC(C)NCC(=O)Nc1ccc(-c2nc3cc(NC(=O)CNC(C)CC)ccc3o2)cc1 (stereo not drawn)	0.6*	60.2	25.4*	0.8*	2.9*
COc1ccc2c(c1OC)C(=O)N1c3ccccc3C(=O)N(c3ccccc3)C21 (stereo not drawn)	52.2	1.0*	67.8	59.5	93.4
COc1cc(/C=C/C(=O)NCCn2c(C)cc3ccccc32)cc(OC)c1OC	91.8	nt	nt	72.6	nt
Oc1c(C(c2ccccc2)N2CCc3ccccc3C2)sc2ncnn12 (stereo not drawn)	81.2	84.0	87.5	96.4	98.3
Cc1[nH]n(-c2c(Cl)cc(Cl)cc2Cl)c(=O)c1C=Nc1ccc(S(=O)(=O)N2CCOCC2)cc1	107.4	nt	nt	105.8	nt
CCCCCCCCNC(=O)CCNC(=O)c1ccc(C(C)(C)C)cc1	79.7	86.3	69.2	81.1	93.6
CCOC(=O)/C(C#N)=C1/C=CN(c2ccc(C)cc2)C=N1	102.4	71.7	87.5	103.0	104.2
SMILES	HCT116 bCat-KO	H69AR growth 86K	HUVEC prolif 384	PTEN del growth	Lung fibro prol
Cc1ccc(-c2[nH]nc(N)c2N=Nc2cccc(Cl)c2C)cc1	11.8	nt	nt	8.5	nt
N=c1c(C(=O)NCc2ccco2)cc2c(=O)n3ccccc3nc2n1Cc1ccccc1	55.2	46.2	78.7	45.5	91.3
O=C(O)C1CC(=O)N(c2ccc(OCc3ccc(Cl)cc3Cl)cc2)C1 (stereo not drawn)	3.3*	94.5	73.4	3.2*	104.4
CCCSc1nc2c(cnn2-c2ccc(C)cc2)c(=O)[nH]1	70.3	12.6*	11.1*	52.6	90.6
c1cncc(-c2nnc(-c3cccnc3)nn2)c1	1.7*	3.7*	3.9*	1.6*	58.6
CCCCCOc1ccc(CSC(=N)N)cc1[N+](=O)[O-]	1.9*	nt	nt	1.3*	nt
CCn1c(COc2ccc(Cl)cc2)nnc1SCc1nc2ccccc2[nH]1	38.3	4.4*	88.2	39.9	91.2
O=c1c2ccccc2nnn1CSc1nc2cc(Cl)ccc2c(=O)n1Cc1ccco1	nt	27.9*	54.6	nt	61.1
COc1ccc(N2CCN(CC(O)c3c[nH]c4ccc(OC)cc34)CC2C)cc1 (stereo not drawn)	57.6	35.2*	93.7	59.1	77.1
CN(C)CCCn1c(SCC(=O)N2c3ccccc3Sc3ccccc32)nc2ccccc2c1=O	1.6*	nt	nt	1.7*	nt
CCCn1c(=O)c(C(=O)Nc2nnc(CC)s2)c(O)c2ccccc21	nt	23.3*	109.8	nt	98.6
COc1cccc(-c2ccc(C#N)c(OC(=O)c3ccc(Cl)cc3)n2)c1	85.8	8.9*	87.7	107.7	98.9
O=C(NCCOC(=O)c1ccc(Cl)cc1)c1cccnc1	98.7	97.0	89.7	99.5	99.2
COc1ccc(/C=C/C(=O)c2cc(F)ccc2OC(=O)c2ccc(OC)c(OC)c2)cc1OC	2.9*	nt	nt	3.3*	nt
CCOC(=O)CSC1=NC(=O)/C(=C\c2ccc(Cl)cc2)S1	100.5	nt	nt	91.4	nt
COc1ccc2c(c1)CCc1sc(NC(=O)c3ccco3)nc1-2	86.0	77.3	98.1	91.6	117.5
Cc1cc2c(cc1C)CSC(c1ccc(O)cc1)SC2	91.0	87.0	99.2	88.5	103.6
Cn1c(=O)c2ncn(CC(=O)Nc3cccc(-c4nc5ccccc5s4)c3)c2n(C)c1=O	41.7	nt	nt	41.4	nt
COc1ccc(S(=O)(=O)CCC(=O)Nc2ccc(OC)cc2OC)cc1	92.1	84.1	94.0	91.8	97.3
CC(C)Cn1c(N)c(C(=O)NCCN2CCOCC2)c2nc3ccccc3nc21	93.2	45.9	90.3	81.7	93.5
COCCn1nnnc1C(c1cc2cc(C)ccc2[nH]c1=O)N1CCCCCC1 (stereo not drawn)	94.7	71.5	97.2	105.8	103.9
c1ccc2c(c1)OCC(c1csc3ncnc(N4CCCCC4)c13)O2 (stereo not drawn)	58.6	81.8	113.2	67.7	nt
CCOC(=O)c1cccc(NC(=O)CSc2nc3ccccc3c(=O)n2CC)c1	81.0	40.0*	70.2	79.8	79.3
c1ccc(CNc2ccc3c(c2)ncn3C2CCCCC2)nc1	88.5	80.7	94.9	95.1	88.6
COc1ccccc1/C=C/C=N/NC(=O)c1ccncc1	68.4	nt	nt	71.5	nt
CCOC(=O)/C(=C\c1ccc(OC(F)F)cc1)C1=Nn2c(nnc2-c2ccc(Cl)cc2)SC1	1.4*	nt	nt	2.1*	nt
CCC(c1nnnn1Cc1ccco1)N(Cc1ccccc1OC)Cc1cc2cc(C)ccc2[nH]c1=O (stereo not drawn)	55.4	78.8	81.3	40.0	85.9
O=C(/C=C/c1ccc([N+](=O)[O-])cc1)c1cccnc1	1.4*	nt	nt	1.6*	nt
COc1ccc(C2=CC(c3ccc(OC)c(OC)c3)n3nnnc3N2)c(OC)c1 (stereo not drawn)	78.6	28.0*	114.1	72.4	94.1
